Source: BindingDB's records for doi:10.1021/jm9008532 (Universite Catholique De Louvain, 2009)
pIC50: −log10 of the molar value.

Target: T1, Fatty-acid amide hydrolase 1 (Homo sapiens, UniProt O00519)
T1 sequence (O00519 whole entry): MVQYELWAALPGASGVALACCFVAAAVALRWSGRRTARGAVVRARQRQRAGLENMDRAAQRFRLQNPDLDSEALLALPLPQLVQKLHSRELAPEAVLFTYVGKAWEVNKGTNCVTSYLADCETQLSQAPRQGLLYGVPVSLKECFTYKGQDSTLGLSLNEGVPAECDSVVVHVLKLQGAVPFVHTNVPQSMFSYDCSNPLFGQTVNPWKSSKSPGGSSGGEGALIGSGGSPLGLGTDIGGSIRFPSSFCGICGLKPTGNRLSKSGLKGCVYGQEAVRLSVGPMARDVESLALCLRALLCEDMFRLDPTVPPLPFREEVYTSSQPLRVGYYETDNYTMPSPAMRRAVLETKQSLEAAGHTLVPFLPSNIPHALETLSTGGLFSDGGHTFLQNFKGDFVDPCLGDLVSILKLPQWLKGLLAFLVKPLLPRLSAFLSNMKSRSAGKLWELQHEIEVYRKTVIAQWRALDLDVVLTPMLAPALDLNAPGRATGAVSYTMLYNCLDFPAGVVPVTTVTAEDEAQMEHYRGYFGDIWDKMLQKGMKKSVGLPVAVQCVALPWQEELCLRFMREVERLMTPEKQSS
Test: Inhibition of human recombinant FAAH using [3H]anandamide by competitive hydrolysis assay
Procedure, shortened: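 Compounds were added in DMSO, with DMSO alone as control, plus [3H]-AEA at 2 μM final, 37 °C for 10 min. The reaction was stopped on ice with cold chloroform/methanol (1:1), and the aqueous phase was counted by LSC with the buffer-only blank subtracted. IC50 is the mean of three independent experiments.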

With `CC(=O)O[C@@H]1[C@@H]([C@@H](C)OC(=O)CCc2ccccc2)C(=O)N1C(=O)CCc1ccccc1` [1-(3-Phenylpropanoyl)-(3R,4R)-3-[1(R)-(3-phenylpropanoyloxy)-ethyl]-4-(acetoxy)-azetidin-2-one] the pIC50 was 5.66.
